IEC-6 tox – IEC-6 cytotoxicity, counter-screen for KLF5 inhibitors; AID 1825; luminescence viability; 0.78% of 290,000 active; inhibition, % at 5 µM;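 further: 0% = plate median of test compound wells and 100% = cytotoxic reference compound wells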
MT stabilize HCS – microtubule stabilizers in HeLa cells; HeLa tubulin immunostaining HCS, 24 h; share of cells brighter than vehicle mean+2SD; % tubulin-high responders, % at 10 µM; 0.83% of 200,000 active; AID 2205;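 active means plate Z-score above 3 for both tubulin-high and condensed-nucleus cell shares, with cell loss under 80%, at 10 µM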;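 further: anti alpha tubulin signal scored within the nucleus-defined area of each cell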
Ba/F3 V617F tox – loss of viability in JAK2V617F-driven Ba/F3 cells; Ba/F3 EpoR-JAK2V617F viability, ATP luminescence; inhibition, % at 5.6 µM; 1.1% of 220,000 active; AID 1446;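 active means inhibition above the campaign mean plus 3 SD over all tested compounds, cut at about 24% in these data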;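 further: cytokine-independent growth of Ba/F3 cells driven by EpoR plus mutant JAK2; 0% = DMSO-treated cells and 100% = JAK inhibitor I control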
b-catenin transl – alters nuclear translocation of beta-catenin in HeLa cells. immunofluorescence imaging. nuclear translocation activity, % at 5 µM. 0.3% of 190,000 active;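 active means nuclear translocation activity above 50% at 5 µM, with a well cell count of 50 or more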;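 further: per-cell ratio of nuclear to cytoplasmic median beta-catenin stain intensity; plate controls were DMSO negative control for no effect and GSK-3 inhibitor IX positive control for full effect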
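Test system: human HeLa cells, endogenous beta-catenin. Times: 24 h compound exposure, 37°C. Measured by: beta-catenin immunofluorescence imaging with DAPI.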
BaF3 parental – reduces parental Ba/F3 cell viability, JAK2V617F counter-screen | CellTiter-Glo ATP luminescence | inhibition, % at 5.6 µM | 1.1% of 220,000 active;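 active means inhibition above a per-campaign cutoff, the mean inhibition of all tested compounds plus 3 SD, cut at about 27% in these data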;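 further: 0% = DMSO wells and 100% = JAK Inhibitor I control wells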
APP transl inh – APP translation inhibition | SH-SY5Y APP 5'UTR-luciferase reporter, luminescence | inhibition, % at 2 µM | 0.82% of 190,000 active;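 active means inhibition above a set limit, derived from the sample mean plus 3 SD, cut at about 45% in these data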
IEC-6 tox confirm – confirmation of cytotoxic compounds in rat IEC-6 intestinal epithelial cells. shares compounds with IEC-6 tox. IEC-6 rat intestinal epithelial viability, luminescence. inhibition, % at 5 µM. 63% of 1,900 active;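 further: 0% = vehicle and 100% = reference cytotoxic drug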
The depositor's hits bear a star; / = not tested or not shown. Sampled rows, rich in hits. Any-hit rate of the full collection: about 2.2%. Unless noted, no stated cut-off is given here; in the data, active means inhibition above about 22%; inactive means the rest.

SMILES	IEC-6 tox	MT stabilize HCS	Ba/F3 V617F tox	b-catenin transl	BaF3 parental	APP transl inh	IEC-6 tox confirm
CS(=O)(=O)c1sc(C#N)c2c1C(=O)CC(c1ccccc1)C2 (centres undefined)	75*	/	99*	-3	92*	/	20
COc1cccc(C(=O)COc2ccc3c(C)cc(=O)oc3c2)c1	28*	/	/	/	/	/	18
Cc1c(C(=O)OC2CCCC2)[nH]c2c1C(=O)CC(c1ccco1)C2 (centres undefined)	88*	10	77*	132*	81*	94*	57*
COc1cc(/C=N/NC(=O)Nc2cccc3nsnc23)cc(OC)c1OC	0	2	-3	-1	-1	-12	/
O=[N+]([O-])c1cc(Oc2cccnc2)cc([N+](=O)[O-])c1	-10	2	-4	/	-3	11	/
Cc1cccc(COCCN2CCN(S(=O)(=O)c3ccccc3)CCC2=O)c1	/	/	/	2	/	/	/
COc1ccc(C(=O)c2cc([N+](=O)[O-])ccc2N2CCOCC2)cc1	85*	7	92*	57*	94*	93*	64*
COc1ccc(CN2CCNC(=O)C2CC(=O)NCc2csc(C)n2)c(F)c1 (centres undefined)	3	/	/	/	/	/	/
COc1ccc(NC(=O)Cn2ncc(Cl)c(Cl)c2=O)cc1S(=O)(=O)N1CCOCC1	41*	6	-4	-1	-6	-4	7
COc1ccc(-n2nnnc2-c2cccc(OC)c2)cc1	84*	18*	78*	42	71*	91*	59*
CCn1c(SCc2ccccc2)nc2cc(S(N)(=O)=O)ccc21	0	/	/	/	/	/	/
CC1CCN(c2nc3ccc(C(=O)NCCCN4CCCCC4C)cc3s2)CC1 (centres undefined)	18	/	/	/	/	/	/
COc1cc(NC2CCCCC2O)c2nc(-c3ccc(Cl)cc3)ccc2c1 (centres undefined)	23*	/	-3	2	0	/	11
O=C(Nc1ccc2c(c1)OCCO2)C(=O)c1c[nH]c2ccccc12	66*	/	/	/	/	/	46*
Cc1ccc(Nc2nc(=O)c3cccnc3s2)cc1	37*	3	0	-3	7	-68	39*
O=C(N/N=C/c1cccc(Oc2ccccc2)c1)c1ccccc1F	28*	/	/	/	/	/	21
Cc1cccc(-n2ncc3c(NCc4ccccc4)ncnc32)c1	6	6	4	-1	15	-48	/
O=C(CSc1nc2ccccc2c(=O)[nH]1)Nc1ccccc1O	-1	/	/	/	/	/	/
Cc1ccc(N(C)S(=O)(=O)c2ccc(-c3cnc(C4CC4)o3)cc2)cc1	76*	/	/	/	/	/	55*
O=C(N/N=C/c1ccc2c(c1)OCO2)c1cccc(NC(=O)c2ccccc2Cl)c1	36*	/	/	/	/	/	9
CSc1nc(N(C)NC(=O)c2ccc(Cl)cc2)c2ccccc2n1	80*	19*	80*	19	78*	95*	63*
O=C(Nc1ccc(N2CCCC2)c(Cl)c1)c1ccc([N+](=O)[O-])o1	71*	4	75*	1	-1	78*	36*
CCOC(=O)c1ccc(NC(=O)Cn2ncc(Cl)c(Cl)c2=O)cc1	35*	4	56*	/	63*	96*	32*
Cc1ccc2ccc3ccc(C)nc3c2n1	91*	/	/	/	/	/	37*
Cc1cc(C)n(CC(=O)NC2CCCc3c2cnn3-c2ccc(C)c(C)c2)n1 (centres undefined)	6	/	/	/	/	/	/
SMILES	IEC-6 tox	MT stabilize HCS	Ba/F3 V617F tox	b-catenin transl	BaF3 parental	APP transl inh	IEC-6 tox confirm
Cc1cccnc1Nc1nc(-c2ccccn2)cs1	84*	2	89*	4	77*	93*	88*
COc1cc(OC)cc(C(=O)N/N=C/c2ccc(OC)c(COc3ccc(F)cc3)c2)c1	65*	16	10	213*	55*	87*	40*
C=CCn1c(-c2ccccc2)nc(=S)c2c1CCCC2	6	/	0	0	2	/	/
CCc1ccc(CNC(=O)Cc2ccc(NC(=O)C3=C(C)OCCS3)cc2)cc1	78*	/	/	/	/	/	53*
COc1ccc(CNc2ccc(C)c(C)c2)cc1	1	2	-2	0	8	-25	/
COc1ccc(Cc2nc(-c3ccc(NC(=O)c4cccnc4)cc3)no2)cc1	31*	4	10	0	0	58*	90*
Cc1cc(C(F)(F)F)c(C#N)c(SCC(=O)Nc2nc3ccccc3s2)n1	5	2	1	4	1	-180	/
O=C(c1ccc2ncsc2c1)N1CCN(c2ccccc2Cl)CC1	-3	4	7	-1	11	-9	/
Cc1cccc(NC(=O)c2ccc(S(=O)(=O)NCc3cccnc3)cc2)c1	-10	/	/	/	/	/	/
Cc1cc(Nc2ccccc2Cl)nc(-c2ccccc2O)n1	-9	/	/	/	/	/	/
CCOc1ccc(NC(=O)c2cccc3ccccc23)cc1	22*	/	/	/	/	/	14
CCC(CC)NC(=O)c1cc([N+](=O)[O-])ccc1N1CCOCC1	-4	5	-5	0	4	-1	/
O=C(CSc1nnc(NC(=O)C2CC2)s1)Nc1ccc(F)cc1F	2	/	/	/	/	/	/
COc1ccc(/C=N/NC(N)=S)cc1	-2	/	0	0	-1	/	/
Cc1cc(C(=O)N/N=C/c2ccc3c(c2)OCO3)c2ccccc2n1	39*	/	56*	2	52*	/	35*
Cc1sc2nc(-c3ccccn3)[nH]c(=O)c2c1-c1ccccc1	28*	3	-2	2	3	23	33*
CC(=O)NC1=C(Nc2ccc(N(C)C)cc2)C(=O)c2ccccc2C1=O	67*	/	/	/	/	/	41*
CN1CCN(CC(=O)N2c3ccccc3C(C)(c3ccc(Cl)cc3)CC2(C)C)CC1 (centres undefined)	0	2	2	/	6	3	/
Clc1ccc2nc(C3CCN(Cc4nnnn4C4CCCCC4)CC3)[nH]c2c1	16	3	0	1	3	13	/
CCc1nnc(NC(=O)CCc2ccc(C)o2)s1	-7	2	-2	/	3	-3	/
CC[n+]1c(/C=C2\Sc3ccccc3N2C)ccc2cccc(C)c21	71*	67	102*	5	104*	52*	64*
O=c1c2ccccc2[nH]c(=S)n1CCCN1CCN(c2ccccc2F)CC1	16	/	/	/	/	/	/
CCn1ncc(C2=NOC(C(=O)Nc3ccc(C)cc3)C2)c1C (centres undefined)	-4	2	-1	0	4	8	/
CC1Cc2cc(/C(O)=C3/C(=O)C(=O)N(CCN4CCOCC4)C3c3ccc(N(C)C)cc3)ccc2O1 (centres undefined)	0	/	/	/	/	/	/
CCSc1nsc(NC(=O)Nc2cccc(F)c2)n1	46*	/	/	/	/	/	32*
SMILES	IEC-6 tox	MT stabilize HCS	Ba/F3 V617F tox	b-catenin transl	BaF3 parental	APP transl inh	IEC-6 tox confirm
CC[C@@H]1[C@H]2CCCC(=O)N3CC[C@@H](C[C@@H]1OC(=O)Nc1ccccc1)[C@@H]23	3	/	/	/	/	/	/
CCC(=O)NC1=C(NC(C)c2ccccc2)C(=O)c2ccccc2C1=O (centres undefined)	9	2	1	/	2	-16	/
Cc1ccc(NC(=O)/C=C/c2ccco2)nc1	86*	4	85*	146*	82*	89*	57*
CC(C)CC[n+]1ccccc1/C=C/c1ccc(N(C)C)cc1	43*	/	/	/	/	/	34*
CCOC(=O)c1cc2c(ccn2C)n1CC(=O)N1CCN(c2ccccc2)CC1	5	4	0	-2	7	-3	/
O=C(c1ccccc1-c1ccccc1)N1CCN(c2ccccn2)CC1	34*	43*	75*	66*	55*	46*	39*
Cn1c(Cl)cnc1C1CC(=O)c2cc(Cl)ccc2O1 (centres undefined)	70*	3	55*	1	50*	27	9
